In ChEMBL document CHEMBL4346713, “Design, synthesis and docking studies of benzimidazole derivatives as potential EGFR inhibitors” (2019):
Active and inactive are the calls of the source. The rule behind the calls is not given here.

How the values were obtained:
[1] = test system: MCF7; assay: Antiproliferation activity against human MCF7 cells assessed as inhibition of cell proliferation at 10 uM by MTT assay relative to control; assay type: functional
How it was run: (§1)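 Cells grown at 37°C in high-glucose DMEM with 10% FBS, 2 mM L-glutamine and 1% penicillin–streptomycin. Compounds, dissolved in DMSO, were added at 80% confluency, with DMSO-only and untreated wells as controls. MTT in PBS was then added for 2 h at 37°C. Formazan was dissolved in DMSO and read at 550 nm, with viability expressed relative to control cells set as 100%.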

[2] = test system: MCF7; assay: Antiproliferation activity against human MCF7 cells assessed as inhibition of cell proliferation at 1 uM by MTT assay relative to control; assay type: functional; how it was run: as §1

| SMILES | inhibition [1] | inhibition at 1 µM [2] |
| --- | --- | --- |
| S=c1[nH]nc(Cn2c(-c3ccc(OCc4ccccc4)c(OCc4ccccc4)c3)nc3ccccc32)n1CCN1CCOCC1 | inactive | – |
| C#Cc1cccc(Nc2ncnc3cc(OCCOC)c(OCCOC)cc23)c1 [ERLOTINIB] | – | 60% |
